The values below come from ChEMBL document CHEMBL5230171, “Expanding the structure-activity relationships of alkynyl diphenylurea scaffold as promising antibacterial agents” (RSC Med Chem, 2023).

The test system of data set [1] is Staphylococcus epidermidis. Briefly: Antibacterial activity against Staphylococcus epidermidis 101 assessed as inhibition of bacterial growth incubated for 18 to 20 hrs by CLSI protocol based broth microdilution method. In kind it is functional. Conditions: time 18-20 hrs. Summed up:
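Staphylococcal and E. coli strains were diluted from a 0.5 McFarland suspension in cation-adjusted Mueller Hinton broth to ~5 × 10^5 CFU mL−1. They were incubated with serial dilutions of test agent in broth microdilution, and the MIC was recorded.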
On the technique in general: In broth dilution the organism is exposed to a series of concentrations in liquid medium.

Data set [2] can be described thus: Hemolytic activity in rabbit erythrocytes at 32 to 64 ug/ml incubated for 30 mins by absorbance based assay. As to conditions: erythrocyte, 0.5 h, dose 32-64 µg/ml. In kind it is toxicity, cell-based, Oryctolagus cuniculus. Summed up:
(§1)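 Rabbit erythrocytes were washed three times in PBS pH 7.4 and adjusted to A540 0.8. They were mixed 1:1 with compound (final 16, 32, 64 μg mL−1) for 30 min at 37 °C. After centrifugation at 13 000 × g for 5 min, supernatant A540 was read as % of 1% Triton X-100 complete hemolysis. PBS served as negative control. Each concentration was run twice.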

Data set [3] relates to Staphylococcus aureus. In words: Antibacterial activity against methicillin resistant Staphylococcus aureus 123 assessed as inhibition of bacterial growth incubated for 18 to 20 hrs by CLSI protocol based broth microdilution method. In kind it is functional. As to conditions: time 18-20 hrs. Summed up:
(§2)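 Broth microdilution against staphylococcal clinical isolates. Each strain was prepared as a 0.5 McFarland suspension and diluted in cation-adjusted Mueller Hinton broth to ~5 × 10^5 CFU mL−1. Serial dilutions of test agents in DMSO stock were incubated with the bacteria, and the MIC was recorded.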

For data set [4], the system named is Staphylococcus aureus. Briefly: Antibacterial activity against methicillin resistant Staphylococcus aureus 385 assessed as inhibition of bacterial growth at 0.5 ug/ml incubated for 18 to 20 hrs by CLSI protocol based broth microdilution method. The data set is classed as functional, organism-based. As to conditions: dose 0.5 µg/ml, time 18-20 hrs.
Data set [5] relates to Staphylococcus aureus. In words: Antibacterial activity against vancomycin resistant Staphylococcus aureus 12 assessed as inhibition of bacterial growth incubated for 18 to 20 hrs by CLSI protocol based broth microdilution method. As to conditions: time 18-20 hrs. The data set is classed as functional. Summed up:
as §2

The test system of data set [6] is Staphylococcus aureus. In words: Antibacterial activity against methicillin resistant Staphylococcus aureus NRS384 USA300 assessed as inhibition of bacterial growth incubated for 18 to 20 hrs by CLSI protocol based broth microdilution method. As to conditions: time 18-20 hrs, read-out: MIC. In kind it is functional. The method, boiled down: as §2
Data set [7] has as its system Staphylococcus aureus. In words: Antibacterial activity against methicillin resistant Staphylococcus aureus NRS384 USA300 infected in Balb/c mouse model of skin infection assessed as reduction in bacterial burden in spleen administered topically twice daily for three consecutive days from day 4 to 6 and measured 24 hrs post last dose. In kind it is functional. As to conditions: route top; time 4 day. The method, boiled down:
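Mice were anesthetized with 2,2,2-tribromoethanol and injected subcutaneously with 100 μL containing 2 × 10^9 CFU MRSA USA300 in 0.5% HPMC in saline. Topical treatment used a petroleum jelly vehicle, with a fusidic acid positive control. Lesions were photographed 24 h after the last dose. A ~1.5 cm2 skin patch (homogenized in 1 mL saline) and the spleen (in 0.5 mL) were serially diluted and plated on MSA at 37 °C overnight for CFU.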

Data set [8] relates to Staphylococcus aureus. In words: Antibacterial activity against methicillin resistant Staphylococcus aureus 384 assessed as inhibition of bacterial growth at 0.5 ug/ml incubated for 18 to 20 hrs by CLSI protocol based broth microdilution method. The data set is classed as functional, organism-based. As to conditions: dose 0.5 µg/ml, time 18-20 hrs.
Data set [9] is described as follows: Hemolytic activity in rabbit erythrocytes at 16 ug/ml incubated for 30 mins by absorbance based assay. In kind it is toxicity, cell-based, Oryctolagus cuniculus, Erythrocyte. Conditions: at 16 µg/mL, read-out: Activity. The method, boiled down: as §1
The test system of data set [10] is Staphylococcus aureus. In words: Antibacterial activity against methicillin resistant Staphylococcus aureus 384 assessed as inhibition of bacterial growth incubated for 18 to 20 hrs by CLSI protocol based broth microdilution method. The data set is classed as functional. Conditions: time 18-20 hrs. The method, boiled down: as §2
Data set [11] deals with Streptococcus pyogenes. Briefly: Antibacterial activity against Streptococcus pyogenes MGAS 1882 assessed as inhibition of bacterial growth incubated for 18 to 20 hrs by CLSI protocol based broth microdilution method. In kind it is functional. Conditions: time 18-20 hrs. Summed up:
(§3)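 Streptococci were diluted from a 0.5 McFarland suspension in cation-adjusted Mueller Hinton broth with 5% lysed horse blood. They were incubated with serial dilutions of test agent in broth microdilution, and the MIC was recorded.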

The subject of data set [12] is Staphylococcus aureus. In words: Antibacterial activity against methicillin resistant Staphylococcus aureus 386 assessed as inhibition of bacterial growth incubated for 18 to 20 hrs by CLSI protocol based broth microdilution method. In kind it is functional. Conditions: time 18-20 hrs. The method, boiled down:
as §2

Data set [13] relates to Staphylococcus aureus. Briefly: Induction of drug resistance in methicillin resistant Staphylococcus aureus NRS384 USA300 assessed as change in MIC measured after 4 passages by broth microdilution method. In kind it is functional, organism-based. The method, boiled down:
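Multi-step resistance in MRSA USA300 over 14 consecutive passages, with rifampicin as the control antibiotic. The MIC was determined by broth microdilution at each passage. Resistance was defined as a greater than four-fold rise over the initial MIC.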

Data set [14] has as its system Staphylococcus aureus. Briefly: Antibacterial activity against methicillin sensitive Staphylococcus aureus 6538 assessed as inhibition of bacterial growth incubated for 18 to 20 hrs by CLSI protocol based broth microdilution method. The data set is classed as functional. As to conditions: time 18-20 hrs. Summed up:
as §2

In data set [15] the test system is Streptococcus pneumoniae. Briefly: Antibacterial activity against Streptococcus pneumoniae 700677 assessed as inhibition of bacterial growth incubated for 18 to 20 hrs by CLSI protocol based broth microdilution method. The data set is classed as functional. Conditions: time 18-20 hrs. Summed up:
as §3

In data set [16] the test system is Streptococcus pneumoniae. In words: Antibacterial activity against Streptococcus pneumoniae 51916 assessed as inhibition of bacterial growth incubated for 18 to 20 hrs by CLSI protocol based broth microdilution method. In kind it is functional. As to conditions: time 18-20 hrs. The method, boiled down: as §3
The test system of data set [17] is Staphylococcus aureus. Briefly: Antibacterial activity against methicillin resistant Staphylococcus aureus 123 assessed as inhibition of bacterial growth at 0.5 ug/ml incubated for 18 to 20 hrs by CLSI protocol based broth microdilution method. In kind it is functional, organism-based. As to conditions: dose 0.5 µg/ml, time 18-20 hrs.

Converted amounts (≈) assume the structure as drawn. The source made the active and inactive calls. Where only a bound is given, the exact number is not on record here.

The term MIC denotes the smallest concentration in the dilution series that meets the test's criterion for growth inhibition. `C/C(=N\NC(=N)N)c1ccc(NC(=O)Nc2ccc(C#Cc3ccccc3)cc2)cc1`: the MIC in data set [1], in [3], in [5], in [6], in [10] and in [11] was 0.5 µg/mL (≈ 1.22 µM) in each case. Further, the MIC in data set [12], in data set [14], in data set [15] and in data set [16] was 0.5 µg/mL (≈ 1.22 µM) throughout. Also, the Activity result in data set [2] is reported as “Toxic”; in [7], greater than 1 log10CFU/ml. The result in data set [4], in data set [8] and in data set [17] was Active. The hemolysis at 0.5 h, 16 ug/ml in data set [9] was 2%. In addition, the result in data set [13] was inactive.
